System: MS2 coat protein
Assay: apparent Kd, MS2 coat protein; higher = weaker binding; RNA-MaP array; FMN 200 µM where present
Outline: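 The apparent Kd is the median of filtered binding-curve fits, one per cluster, to green signal normalised to red-channel RNA signal and control-cluster median Fmax. The clusters were on Illumina sequencing chips, and stalled E. coli RNA polymerase had transcribed the designs on them. Titration used SNAP-549-labelled MS2 coat protein from 0.7 or 1.5 nM, doubling to 3 µM, without and then with constant ligand, in 100 mM Tris-HCl pH 7.5, 80 mM KCl, 4 mM MgCl2, BSA, DTT, yeast tRNA and Tween-20.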

[1] = designed as: OFF switch for flavin mononucleotide, no ligand
[2] = ligand present: flavin mononucleotide, designed as: OFF switch for flavin mononucleotide
[3] = designed as: ON switch for flavin mononucleotide, no ligand
[4] = ligand present: flavin mononucleotide, designed as: ON switch for flavin mononucleotide

Sequence: UAUAUAUAGUAAGGAUAUGUAGUUAUUUUAUAAACAGAAGGUACUGACAUGAGGAUCACCCAUGUUUUAGUGUGGGCAUGUAGA
- apparent Kd [1]: 0.0877 µM
- apparent Kd [2]: 0.128 µM

Sequence: AAAACAUGAGGAUCACCCAUGUUUAGAUCGGUCAAUAGAAGUGAGGAUAUACGAAGUUAAGGCUGGUAGAAGGCACUGGGUACA
- apparent Kd [3]: 0.0324 µM
- apparent Kd [4]: 0.0322 µM

Sequence: GAAUUUUUACAGAAGGUGUUUUACAUGAGGAUCACCCAUGUUUUAUUGUUUAAAUUUGUUAUUUACAAGGAUAUGUUCUAUUCU
- apparent Kd [3]: 0.0267 µM
- apparent Kd [4]: 0.0197 µM

Sequence: ACUAGAUGAGGAUAUGCAUAUUUUCGUGUUCUUCUAGAUUAACAUGAGGAUCACCCAUGUAGAAGGCGUCUGGA
- apparent Kd [1]: 0.0178 µM
- apparent Kd [2]: 0.026 µM

Sequence: AUGUACCUAGGAUAUACAUGAGGAUCACCCAUGUUCCGGGUGCAAUCAAGUUAAUAUUGUAGAAGGAGGUGAAA
- apparent Kd [1]: 0.017 µM
- apparent Kd [2]: 0.0318 µM

Sequence: UGGGUAAAUGUAGGAUAUUUAUAUUAAUAGUAUGGAGAAGGACAUGAGGAUCACCCAUGUACAGGGAAUUACCCAUUUCCUCUC
- apparent Kd [1]: 1.01 µM
- apparent Kd [2]: 1.1 µM

Sequence: GCGUGAAAUGUAGGAUAUGACACAGGAAACUGGUCAGAAGGACAUGAGGAUCACCCAUGUAAAAUGUUCAAGAAUAACACAUGC
- apparent Kd [1]: 0.0303 µM
- apparent Kd [2]: 0.0869 µM

Sequence: UCUUAUUGCAAGGAUAUGCAAAUUAUUAUUAAUGCAGAAGGUGCUACAUGAGGAUCACCCAUGUUUCCGGGUUU
- apparent Kd [1]: 0.045 µM
- apparent Kd [2]: 0.161 µM

Sequence: GCACUGGAUGUAGGAUAUCAGGACGAUAAGUCCUGAGAAGGACAUGAGGAUCACCCAUGUAAACUCAACCAGUGCUAUAAUAUA
- apparent Kd [1]: 0.0152 µM
- apparent Kd [2]: 0.0228 µM

Sequence: GUGACGAAUGUAGGAUAUGCUGAGGAAUACUCAGCAGAAGGACAUGAGGAUCACCCAUGUACUAAUAGUGAUAAUAAACGUCAC
- apparent Kd [1]: 0.0156 µM
- apparent Kd [2]: 0.0776 µM

Sequence: GUAGCAAUCGGAGGAUAUUCAUAGCCGAAAGGCACAUGAGGAUCACCCAUGUGGCGAAAGCCUUGGGAGAAGGCCGAUUGCUAC
- apparent Kd [3]: 0.324 µM
- apparent Kd [4]: 0.018 µM

Sequence: CAGACGUCAGGAUAUCUGAUGUCUAACUUCGGUUAGACAUCAGAGAAGGGACAUGAGGAUCACCCAUGUCUGAA
- apparent Kd [1]: 0.0254 µM
- apparent Kd [2]: 0.0236 µM

Sequence: UUUUAACAUGAGGAUCACCCAUGUGAGGAUAUCGAAUUUUUUAUUAAUAUUAAUAAAACGAGAAGGCACAUUUU
- apparent Kd [1]: 0.0631 µM
- apparent Kd [2]: 0.0702 µM

Sequence: AUUGAUGUUGAGGAUAUGCUUUUAUUUAUUCUUGCAGAAGGCGAUACAUGAGGAUCACCCAUGUUCAUGGAAGU
- apparent Kd [1]: 0.0405 µM
- apparent Kd [2]: 0.0406 µM

Sequence: CCUGGAUCAUGAGGAUAUGGUACCUUAUUGGUACCAGAAGGCAUGUCUCUUGACAUGAGGAUCACCCAUGUAAUAAAUUCCAGG
- apparent Kd [3]: 0.841 µM
- apparent Kd [4]: 0.114 µM

Sequence: UUGCCUCAGAACAUGAGGAUCACCCAUGUGCUGCGGGCAACGUAGGAUAUGAUGGUGUGACACCGUCAGAAGGAUGAUGGUACC
- apparent Kd [3]: 0.00597 µM
- apparent Kd [4]: 0.00605 µM

Sequence: ACAUGAGGAUCACCCAUGUGUCAACCAGAAGGCACAUUACGUAUUUCUAUGUGUGCGUAAAUAAGUGAGGAUAUGGAUAAUAGA
- apparent Kd [3]: 0.0112 µM
- apparent Kd [4]: 0.00721 µM

Sequence: AGUCGGAGCAGAGGAUAUACAUGAGGAUCACCCAUGUAAAUGGAAGAAGACUGGAAACAGUCAAUGUAGAAGGCUGCUCCGACA
- apparent Kd [1]: 0.121 µM
- apparent Kd [2]: 0.625 µM

Sequence: UCGCUGCGAGGAUAUACGUUUGCGCGUUUUCGUUUGCGCGUACAUGAGGAUCACCCAUGUAGAAGGCGCGCGGC
- apparent Kd [1]: 0.0143 µM
- apparent Kd [2]: 0.0148 µM

Sequence: ACGUCCCUCCAGAAGGGCAACUCGACAUGAGGAUCACCCAUGUUUACUUGCAGGAUAUGGUGGUAGAUCUAGUUAGCUCGAAGG
- apparent Kd [3]: 0.176 µM
- apparent Kd [4]: 0.0474 µM

Sequence: AUCAAGUGAGGAUAUGAUUAUACAACAAACUAACAUCUACAUCAGAAGGCACAUGAGGAUCACCCAUGUUUGUC
- apparent Kd [1]: 0.0181 µM
- apparent Kd [2]: 0.0166 µM

Sequence: GAAGCUAUCGGAGGAUAUUCAUAGCCGAAAGGCACAUGAGGAUCACCCAUGUGCGGAAACGCUUGGGAGAAGGCCGAUAGCUUC
- apparent Kd [3]: 0.0254 µM
- apparent Kd [4]: 0.0147 µM

Sequence: UUGGACGUCGUAGGAUAUUUAGGAUAUUCCUACAUGAGGAUCACCCAUGUUGACAUGGAAGAAGGACAGAAGGACGAUGUCCAU
- apparent Kd [3]: 0.0241 µM
- apparent Kd [4]: 0.00823 µM

From the EternaBench riboswitch data
